# Source: ChEMBL document CHEMBL4024793, “Development of Stem-Cell-Mobilizing Agents Targeting CXCR4 Receptor for Peripheral Blood Stem Cell Transplantation and Beyond” (J Med Chem, 2018)
# Assays:
# [1] = target: C-C chemokine receptor type 6 (Homo sapiens) (UniProt P51684); assay: Antagonist activity at human CCR6 expressed in CHOK1 cells assessed as inhibition of CCL20-induced cAMP accumulation at 10 uM preincubated for 30 mins followed agonist addition measured after 30 to 60 mins; type: functional, cell-based
# Procedure, shortened: (§1)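 GPCR cAMP assay with a single test concentration of 10 μM; result expressed as percentage inhibition for each chemokine receptor.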
# [2] = target: Chemokine XC receptor 1 (Homo sapiens) (UniProt P46094); assay: Antagonist activity at human XCR1 expressed in CHOK1 cells assessed as inhibition of lymphotactin-induced cAMP accumulation at 10 uM preincubated for 30 mins followed agonist addition measured after 30 to 60 mins; type: functional, cell-based; procedure, shortened: as §1
# Mus musculus = assay: Therapeutic ratio of MTD for sc dosed C57BL/6 mouse to MED for hematopoietic stem cell mobilization in sc dosed C57BL/6 mouse
# Procedure, shortened: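 MTD: C57BL/6 or ICR male mice dosed SC from low to high, n = 3 per group; MTD is the highest dose with zero mortality (0/3). MED: lowest SC dose raising blood CXCR4⁺ cells at 2 h, by flow cytometry, in the escalating-dose study. Ratio calculated as MTD/MED.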
# Rattus norvegicus = assay: Toxicity in Sprague-Dawley rat assessed as effect on lung size at 50 mg/kg/day, sc administered for 14 days relative to control; type: organism-based; settings: in vivo, 336 h
# Procedure, shortened: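 Non-GLP 14-day repeated-dose study in SD rats given 50 mg/kg/day SC. Major organs (liver, kidney, lung, heart) compared with vehicle for size, weight and colour. Blood analysed for hematological and biochemical parameters.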
# Cytochrome P450 2E1 = Cytochrome P450 2E1 (Homo sapiens, UniProt P05181); assay: Inhibition of human liver microsomal CYP2E1; type: ADME
# Cytochrome P450 2C9 = Cytochrome P450 2C9 (Homo sapiens, UniProt P11712); assay: Inhibition of human liver microsomal CYP2C9; type: ADME
# [3] = target: C-X-C chemokine receptor type 5 (Homo sapiens) (UniProt P32302); assay: Antagonist activity at human CXCR5 expressed in CHOK1 cells assessed as inhibition of CXCL13-induced cAMP accumulation at 10 uM preincubated for 30 mins followed agonist addition measured after 30 to 60 mins; type: functional, cell-based; procedure, shortened: as §1
# Chain of C-X-C chemokine receptor type 5 (Homo sapiens) (P32302 whole entry): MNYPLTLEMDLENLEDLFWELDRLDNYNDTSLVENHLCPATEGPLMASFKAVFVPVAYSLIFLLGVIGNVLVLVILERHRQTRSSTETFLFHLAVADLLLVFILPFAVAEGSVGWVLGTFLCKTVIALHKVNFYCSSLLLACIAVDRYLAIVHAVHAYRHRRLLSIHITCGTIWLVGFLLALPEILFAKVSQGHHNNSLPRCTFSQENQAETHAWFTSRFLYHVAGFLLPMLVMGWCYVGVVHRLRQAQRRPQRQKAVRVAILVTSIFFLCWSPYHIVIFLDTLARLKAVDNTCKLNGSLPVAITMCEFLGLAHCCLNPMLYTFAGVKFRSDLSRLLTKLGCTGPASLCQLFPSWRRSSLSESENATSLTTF
# Chain of Cytochrome P450 2E1 (P05181 whole entry): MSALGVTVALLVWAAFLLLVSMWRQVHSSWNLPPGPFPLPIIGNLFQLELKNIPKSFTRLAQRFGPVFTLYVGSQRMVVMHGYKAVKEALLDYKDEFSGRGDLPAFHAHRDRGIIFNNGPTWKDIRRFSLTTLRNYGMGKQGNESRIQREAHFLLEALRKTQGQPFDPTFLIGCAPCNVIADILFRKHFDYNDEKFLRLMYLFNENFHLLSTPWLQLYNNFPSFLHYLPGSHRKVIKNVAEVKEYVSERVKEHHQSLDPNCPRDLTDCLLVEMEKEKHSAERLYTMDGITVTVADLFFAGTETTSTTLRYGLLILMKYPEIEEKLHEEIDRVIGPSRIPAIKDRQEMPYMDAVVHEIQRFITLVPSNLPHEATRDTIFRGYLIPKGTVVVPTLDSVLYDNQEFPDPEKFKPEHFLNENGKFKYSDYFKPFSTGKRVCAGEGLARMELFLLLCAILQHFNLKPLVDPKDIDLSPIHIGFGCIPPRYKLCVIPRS
# Chain of C-C chemokine receptor type 6 (Homo sapiens) (P51684 whole entry): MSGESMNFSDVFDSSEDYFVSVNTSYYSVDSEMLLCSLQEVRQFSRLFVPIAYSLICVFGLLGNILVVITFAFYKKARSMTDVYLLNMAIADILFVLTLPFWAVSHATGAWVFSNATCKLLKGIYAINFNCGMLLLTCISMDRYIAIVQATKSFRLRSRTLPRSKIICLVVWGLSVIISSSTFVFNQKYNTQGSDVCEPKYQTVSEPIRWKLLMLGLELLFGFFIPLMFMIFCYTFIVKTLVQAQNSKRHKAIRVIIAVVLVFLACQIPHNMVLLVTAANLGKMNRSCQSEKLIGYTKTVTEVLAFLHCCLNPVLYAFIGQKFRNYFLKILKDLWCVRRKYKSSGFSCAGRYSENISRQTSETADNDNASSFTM
# Chain of Chemokine XC receptor 1 (Homo sapiens) (P46094 whole entry): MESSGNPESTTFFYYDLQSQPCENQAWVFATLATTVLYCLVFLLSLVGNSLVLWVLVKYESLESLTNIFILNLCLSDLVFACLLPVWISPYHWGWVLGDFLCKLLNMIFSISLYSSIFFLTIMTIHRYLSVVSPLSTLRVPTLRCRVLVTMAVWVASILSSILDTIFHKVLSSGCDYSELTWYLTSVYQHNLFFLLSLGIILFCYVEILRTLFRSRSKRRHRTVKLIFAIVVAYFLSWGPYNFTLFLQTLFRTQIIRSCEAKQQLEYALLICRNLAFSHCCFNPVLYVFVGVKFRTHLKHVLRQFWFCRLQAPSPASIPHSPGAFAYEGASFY
# Chain of Cytochrome P450 2C9 (P11712 whole entry): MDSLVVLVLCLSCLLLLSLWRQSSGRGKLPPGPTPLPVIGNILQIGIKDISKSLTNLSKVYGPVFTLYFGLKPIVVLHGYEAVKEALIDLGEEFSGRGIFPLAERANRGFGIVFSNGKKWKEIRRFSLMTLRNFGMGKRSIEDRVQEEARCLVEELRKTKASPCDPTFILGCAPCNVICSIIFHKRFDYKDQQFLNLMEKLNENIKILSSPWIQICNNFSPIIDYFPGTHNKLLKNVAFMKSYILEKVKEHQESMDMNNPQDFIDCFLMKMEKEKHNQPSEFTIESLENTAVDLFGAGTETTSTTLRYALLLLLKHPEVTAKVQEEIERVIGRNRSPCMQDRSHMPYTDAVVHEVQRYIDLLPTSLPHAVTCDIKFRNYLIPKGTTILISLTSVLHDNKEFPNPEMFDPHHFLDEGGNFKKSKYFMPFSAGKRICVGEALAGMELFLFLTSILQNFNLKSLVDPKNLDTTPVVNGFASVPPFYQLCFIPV
compound,measurement,setting,value
Cc1cc(NC2CCN(C(=O)CCNCC(=O)O)CC2)nc(NCc2cn(CCCNCCCNC3CCCCC3)nn2)n1,Efficacy,[1],-2.2%
same,Efficacy,[2],-2.8%
same,TI,Mus musculus,12.5
same,Activity,Rattus norvegicus,Non-Toxic
same,IC50,Cytochrome P450 2E1,> 100 µM
same,IC50,Cytochrome P450 2C9,> 100 µM
same,Efficacy,[3],-11%
